Reference: article PMC3741069 (Biochemistry, 2013)
Substitutions are numbered along the chain they refer to.

How the values were obtained:
nitrate reductase (NarB) [1] = target: T1, nitrate reductase (NarB) (Synechococcus elongatus, UniProt P39458, K72R); test: spectral perturbation titration; type: binding
T1 sequence (P39458 15-729 K72R): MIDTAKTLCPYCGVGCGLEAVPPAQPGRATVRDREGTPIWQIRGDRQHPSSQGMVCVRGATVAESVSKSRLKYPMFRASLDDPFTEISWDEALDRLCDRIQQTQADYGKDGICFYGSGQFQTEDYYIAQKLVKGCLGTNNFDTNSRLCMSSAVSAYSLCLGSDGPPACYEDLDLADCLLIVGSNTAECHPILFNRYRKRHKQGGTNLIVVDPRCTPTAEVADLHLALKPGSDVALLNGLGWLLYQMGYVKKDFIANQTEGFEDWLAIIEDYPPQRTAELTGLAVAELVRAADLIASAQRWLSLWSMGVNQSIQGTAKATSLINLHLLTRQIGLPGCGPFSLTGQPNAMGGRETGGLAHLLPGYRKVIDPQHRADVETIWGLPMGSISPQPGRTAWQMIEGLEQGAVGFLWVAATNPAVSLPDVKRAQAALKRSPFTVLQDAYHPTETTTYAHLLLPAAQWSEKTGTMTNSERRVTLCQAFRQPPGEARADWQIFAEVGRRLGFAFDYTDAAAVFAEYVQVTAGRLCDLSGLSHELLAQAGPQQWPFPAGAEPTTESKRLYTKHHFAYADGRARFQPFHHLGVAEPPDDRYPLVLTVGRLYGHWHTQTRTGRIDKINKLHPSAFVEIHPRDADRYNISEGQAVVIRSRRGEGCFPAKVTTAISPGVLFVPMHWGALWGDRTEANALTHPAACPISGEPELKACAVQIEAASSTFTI
Outline: (§1)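 Single-residue NarB variants were made by site-directed mutagenesis and expressed and purified as for wild type (His6, Co affinity, DEAE, gel filtration). Complex formation with ferredoxin or nitrate was followed by difference absorbance at variant-specific wavelength pairs chosen for signal:noise. The change at saturating nitrate was taken as 100% complex. Kd came from fitting perturbation magnitude against ligand concentration to a single binding isotherm.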

nitrate reductase (NarB) [2] = target: T2, nitrate reductase (NarB) (Synechococcus elongatus, UniProt P39458, R84K); test: spectral perturbation titration; type: binding
T2 sequence (P39458 15-729 R84K): T1 sequence (P39458 15-729 K72R) with R58K, R70K
Outline: as §1

SMILES: O=[N+]([O-])O [nitrate]
- Kd (nitrate reductase (NarB) [1]): 15.5 ± 5 µM
- Kd (nitrate reductase (NarB) [2]): 6 ± 1 µM
